pIC50: −log10 of the molar value. Calls of active or inactive are those of the source. The rule behind the calls is not given here.
Columns and labels:
Tubulin (Bos taurus) [1] = target: T1, Tubulin (Bos taurus) (UniProt Q6B856+Q862L2+Q862F3); assay: (§1) Binding affinity to bovine brain tubulin assessed as reduction in tubulin intrinsic tryptophan fluorescence intensity incubated for 45 mins by spectrophotometry based fluorescence titration assay
Procedure, shortened: (§2)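 Tubulin binding measured as quenching of intrinsic tryptophan fluorescence across increasing compound concentrations. KD derived from double reciprocal plots. Mean ± S.D. of three independent experiments, each performed in triplicate.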

Tubulin = Tubulin (Bos taurus, UniProt Q6B856+Q862L2+Q862F3); assay: as §1; procedure, shortened: as §2
Tubulin (Bos taurus) [2] = target: T1, Tubulin (Bos taurus); assay: Inhibition of bovine brain tubulin polymerization incubated for 10 to 30 mins by spectrophotometry based light scattering assay
Procedure, shortened: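 Polymerisation of 12 µM tubulin followed by turbidity (light scattering) at 350 nm. Compound range 0–25 µM, over 30 min. Reported as relative absorbance.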

[3] = Cytotoxicity activity against human PC3 cells after 48 hrs by MTT assay; type: functional, cell-based; settings: PC-3, 48 h
Procedure, shortened: (§3)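 Cells exposed for 48 h to increasing gradient concentrations. Proliferation read by MTT assay as percentage cell survival. IC50 is the drug concentration giving 50% inhibition of proliferation.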

MDA-MB-231 [4] = assay: Cytotoxicity activity against human MDA-MB-231 cells after 48 hrs by MTT assay; type: functional, cell-based; settings: MDA-MB-231, 48 h; procedure, shortened: as §3
MDA-MB-231 [5] = assay: Induction of cell cycle arrest in human MDA-MB-231 cells assessed as accumulation at G2/M phase at 10 uM after 12 to 48 hrs by propidium iodide staining based FACS method; type: functional
Procedure, shortened: (§4)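 MDA-MB-231 cells treated for 0–48 h (compounds at 10 µM or 25 µM depending on analog); DNA stained with propidium iodide and cell cycle profiles read by flow cytometry; G2/M (4N DNA) and sub-G1 (apoptotic index) populations quantified at each time point.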

MDA-MB-231 [6] = assay: Induction of apoptosis in human MDA-MB-231 cells assessed as accumulation at subG1 phase at 10 uM after 12 to 48 hrs by propidium iodide staining based FACS method; type: functional, cell-based; procedure, shortened: as §4
MDA-MB-231 [7] = assay: Induction of apoptosis in human MDA-MB-231 cells assessed as reduction in survivin protein expression at 10 uM after 24 hrs by immunoblot method; type: functional, cell-based
Procedure, shortened: (§5)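 Protein lysates from treated and control MDA-MB-231 cells analysed by immunoblot, probed for survivin and cleaved PARP, with β-actin as loading control.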

MDA-MB-231 [8] = assay: Induction of apoptosis in human MDA-MB-231 cells assessed as increase in cleaved PARP protein level at 10 uM after 24 hrs by immunoblot method; type: functional, cell-based; procedure, shortened: as §5
MDA-MB-231 [9] = assay: Induction of apoptosis in human MDA-MB-231 cells assessed as increase in caspase-3/7 activity by measuring Z-DEVD-aminoluciferin cleavage at 10 uM after 24 hrs by luminescence plate reader based method; type: functional, cell-based
Procedure, shortened: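 Lysates from treated and control MDA-MB-231 cells assayed for caspase-3/7 activity by luminescence from cleavage of Z-DEVD-aminoluciferin substrate; activity expressed relative to untreated control.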

MDA-MB-231 [10] = assay: Induction of cell death in human MDA-MB-231 cells at 10 uM after 48 hrs by propidium iodide staining based FACS method; type: functional
Procedure, shortened: (§6)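 MDA-MB-231 cells treated for 0–48 h, with samples at several time points. Concentration was 10 µM for some analogs and 25 µM for others. DNA stained with propidium iodide and analysed by flow cytometry. 2N DNA scored as G1, 4N as G2/M, below 2N as sub-G1 (apoptotic index).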

Tubulin (Bos taurus) [11] = target: T1, Tubulin (Bos taurus); assay: Inhibition of bovine brain tubulin polymerization at 25 uM incubated for 10 to 30 mins by spectrophotometry based light scattering assay
Procedure, shortened: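 Assembly of 12 µM tubulin followed by turbidity (light scattering) at 350 nm over 30 min with compound at 0–25 µM; relative absorbance compared with control.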

MDA-MB-231 [12] = assay: Induction of cell cycle arrest in human MDA-MB-231 cells assessed as accumulation at G2/M phase at 25 uM after 12 to 48 hrs by propidium iodide staining based FACS method; type: functional; procedure, shortened: as §6
MDA-MB-231 [13] = assay: Induction of apoptosis in human MDA-MB-231 cells assessed as accumulation at subG1 phase at 25 uM after 12 to 48 hrs by propidium iodide staining based FACS method; type: functional, cell-based; procedure, shortened: as §6
MDA-MB-231 [14] = assay: Induction of apoptosis in human MDA-MB-231 cells assessed as reduction in survivin protein expression at 25 uM after 24 hrs by immunoblot method; type: functional, cell-based
Procedure, shortened: (§7)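 Lysates from treated and control cells run on immunoblots. Probed for survivin and cleaved PARP, with β-actin as loading control.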

MDA-MB-231 [15] = assay: Induction of apoptosis in human MDA-MB-231 cells assessed as increase in cleaved PARP protein level at 25 uM after 24 hrs by immunoblot method; type: functional, cell-based; procedure, shortened: as §7
MDA-MB-231 [16] = assay: Induction of apoptosis in human MDA-MB-231 cells assessed as increase in caspase-3/7 activity by measuring Z-DEVD-aminoluciferin cleavage at 25 uM after 24 hrs by luminescence plate reader based method; type: functional, cell-based
Procedure, shortened: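 Lysates from treated and control cells assayed for caspase-3/7 activity. Read-out was luminescence from cleavage of Z-DEVD-aminoluciferin, expressed relative to control.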

MDA-MB-231 [17] = assay: Induction of cell death in human MDA-MB-231 cells at 25 uM after 48 hrs by propidium iodide staining based FACS method; type: functional; procedure, shortened: as §6

COc1ccc2c(c1OC(C)=O)C(=O)O[C@@H]2[C@H]1c2c(c(Br)c3c(c2OC)OCO3)CCN1C
Activity (Tubulin (Bos taurus) [1]): Dose-dependent effect | Kd (Tubulin): 44 µM | inhibition (Tubulin (Bos taurus) [2]): Dose-dependent effect | pIC50 [3]: 4.31 | pIC50 (MDA-MB-231 [4]): 5.60 | Activity (MDA-MB-231 [5]): 15% | Activity (MDA-MB-231 [6]): Active | Activity (MDA-MB-231 [7]): inactive | Activity (MDA-MB-231 [8]): Active | Activity (MDA-MB-231 [9]): Active | Activity (MDA-MB-231 [10]): 80%

COc1ccc2c(c1O)C(=O)O[C@@H]2[C@H]1c2c(c(Br)c3c(c2OC)OCO3)CCN1C
Activity (Tubulin (Bos taurus) [1]): Dose-dependent effect | Kd (Tubulin): 55 µM | inhibition (Tubulin (Bos taurus) [2]): Dose-dependent effect | inhibition (Tubulin (Bos taurus) [11]): Active | pIC50 [3]: 5.25 | pIC50 (MDA-MB-231 [4]): 5.66 | Activity (MDA-MB-231 [5]): 15% | Activity (MDA-MB-231 [6]): Active | Activity (MDA-MB-231 [7]): inactive | Activity (MDA-MB-231 [8]): Active | Activity (MDA-MB-231 [9]): Active

COc1ccc2c(c1OC(=O)NCc1ccccc1)C(=O)O[C@@H]2[C@H]1c2c(c(Br)c3c(c2OC)OCO3)CCN1C
Activity (Tubulin (Bos taurus) [1]): Dose-dependent effect | Kd (Tubulin): 21 µM | inhibition (Tubulin (Bos taurus) [2]): Dose-dependent effect | pIC50 [3]: 4.31 | pIC50 (MDA-MB-231 [4]): 4.70 | Activity (MDA-MB-231 [12]): 15% | Activity (MDA-MB-231 [13]): Active | Activity (MDA-MB-231 [14]): Active | Activity (MDA-MB-231 [15]): Active | Activity (MDA-MB-231 [16]): Active | Activity (MDA-MB-231 [17]): 80%

CCNC(=O)Oc1c(OC)ccc2c1C(=O)O[C@@H]2[C@H]1c2c(c(Br)c3c(c2OC)OCO3)CCN1C
Activity (Tubulin (Bos taurus) [1]): Dose-dependent effect | Kd (Tubulin): 26 µM | inhibition (Tubulin (Bos taurus) [2]): Dose-dependent effect | pIC50 [3]: 4.66 | pIC50 (MDA-MB-231 [4]): 5.41 | Activity (MDA-MB-231 [12]): 15% | Activity (MDA-MB-231 [13]): Active | Activity (MDA-MB-231 [14]): Active | Activity (MDA-MB-231 [15]): Active | Activity (MDA-MB-231 [16]): Active | Activity (MDA-MB-231 [17]): 80%
